From ChEMBL document CHEMBL1154352, “Toll-like receptor 7 selective synthetic oligoribonucleotide agonists: synthesis and structure-activity relationship studies” (J Med Chem, 2009) come the findings set out here.

The structures appear in SMILES notation. Active and inactive are the calls of the source. The calls are words filed in the database; no cut-off is given here.

Assay [1] relates to PBMC. In words: Immunomodulatory activity in human PBMC assessed as induction of IP10 at 50 ug/ml after 24 hrs. It counts as functional, cell-based. Summed up:
(§1)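 Human PBMCs plated at 5 × 10^6 cells/mL; compounds dissolved in PBS added at various concentrations, 37 °C for 24 h. Supernatant cytokines/chemokines quantified with human Luminex multiplex kit.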

Another assay has as its system Mus musculus. In words: Immunomodulatory activity in C57BL/6 mouse assessed as induction of IL12 release at 25 mg/kg, sc after 2 hrs by ELISA. The format is functional, organism-based. On the set-up: dose 25 mg/kg. In short, it runs like this:
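Female C57BL/6 wild-type mice, 5–8 weeks old, n=3; compounds given subcutaneously at 10 or 25 mg/kg. Retro-orbital blood at 2 h; serum cytokines by mouse Luminex multiplex or IL-12 ELISA.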
For orientation: ELISA stands for enzyme-linked immunosorbent assay.

Assay [2] deals with PBMC. As to the kind of experiment: Immunomodulatory activity in human PBMC assessed as induction of IFNalpha at 50 ug/ml after 24 hrs. The format is functional, cell-based. Summed up: as §1
Assay [3] has as its system PBMC. In words: Immunomodulatory activity in human PBMC assessed as induction of MIP1alpha at 50 ug/ml after 24 hrs. It counts as functional, cell-based. Summed up:
as §1

The test system of assay [4] is PBMC. As to the kind of experiment: Immunomodulatory activity in human PBMC assessed as induction of TNFalpha at 50 ug/ml after 24 hrs. The format is functional, cell-based. Summed up:
as §1

Assay [5] concerns PBMC. As to the kind of experiment: Immunomodulatory activity in human PBMC assessed as induction of MCP1 at 50 ug/ml after 24 hrs. The format is functional, cell-based. Summed up: as §1
Assay [6] is filed under the species Homo sapiens. As to the kind of experiment: Immunostimulatory activity in human pDC assessed as induction of IFNalpha at 100 ug/ml after 24 hrs. The format is functional. In short, it runs like this:
(§2)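 Human pDCs plated at 1 × 10^6 cells/mL; compounds in PBS added, 37 °C for 24 h; supernatant cytokines/chemokines by human Luminex multiplex kit.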

For assay [7], the system named is PBMC. As to the kind of experiment: Immunomodulatory activity in human PBMC assessed as induction of IL12 at 50 ug/ml after 24 hrs. It counts as functional, cell-based. In short, it runs like this: as §1
Assay [8] is filed under the species Homo sapiens. In words: Ratio of human TLR7 activity to human TLR8 activity. Summed up: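 TLR7/TLR8 ratio computed from fold NF-κB (SEAP reporter) activation in HEK293 cells stably expressing human TLR7 versus TLR8, compounds at 50 μg/mL, 18 h exposure; representative of three independent experiments.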
For assay [9], the species on record is Homo sapiens. As to the kind of experiment: Immunostimulatory activity in human mDC assessed as induction of IL12 at 100 ug/ml after 24 hrs. The format is functional. In short, it runs like this: (§3)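 Human mDCs isolated from PBMCs by CD19+ B-cell depletion then BDCA1 positive selection; plated at 1 × 10^6 cells/mL, compounds in PBS, 37 °C for 24 h; supernatant cytokines by human Luminex multiplex. Representative of four independent experiments.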

The species named for assay [10] is Homo sapiens. As to the kind of experiment: Immunostimulatory activity in human mDC assessed as induction of TNFalpha at 100 ug/ml after 24 hrs. It counts as functional. In short, it runs like this:
as §3

The species entered for assay [11] is Homo sapiens. As to the kind of experiment: Immunostimulatory activity in human mDC assessed as induction of IFNalpha at 100 ug/ml after 24 hrs. It counts as functional. Summed up:
as §3

Assay [12] has as its system PBMC. As to the kind of experiment: Immunomodulatory activity in human PBMC assessed as induction of MIP1beta at 50 ug/ml after 24 hrs. It counts as functional, cell-based. Summed up: as §1
Assay [13] concerns PBMC. As to the kind of experiment: Immunomodulatory activity in human PBMC assessed as induction of IL6 at 50 ug/ml after 24 hrs. It counts as functional, cell-based. In short, it runs like this:
as §1

The target of assay [14] is Toll-like receptor 3 (Homo sapiens) (UniProt O15455). As to the kind of experiment: Activation of human TLR3 expressed in HEK293 assessed as induction of NF-kappaB activity reporter gene assay. The format is cell-based.
The species entered for assay [15] is Homo sapiens. As to the kind of experiment: Immunostimulatory activity in human pDC assessed as induction of IP10 at 100 ug/ml after 24 hrs. It counts as functional. In short, it runs like this:
as §2

Assay [16] is filed under the species Homo sapiens. As to the kind of experiment: Immunostimulatory activity in human pDC assessed as induction of IL6 at 100 ug/ml after 24 hrs. The format is functional. Summed up: as §2
Assay [17] is filed under the species Homo sapiens. As to the kind of experiment: Immunostimulatory activity in human mDC assessed as induction of IL6 at 100 ug/ml after 24 hrs. It counts as functional. In short, it runs like this: as §3
Assay [18] is filed under the species Homo sapiens. In words: Immunostimulatory activity in human mDC assessed as induction of IP10 at 100 ug/ml after 24 hrs. It counts as functional. Summed up:
as §3

In assay [19] the target is T1, Toll-like receptor 7 (Homo sapiens) (UniProt Q9NYK1).
T1 sequence (whole entry): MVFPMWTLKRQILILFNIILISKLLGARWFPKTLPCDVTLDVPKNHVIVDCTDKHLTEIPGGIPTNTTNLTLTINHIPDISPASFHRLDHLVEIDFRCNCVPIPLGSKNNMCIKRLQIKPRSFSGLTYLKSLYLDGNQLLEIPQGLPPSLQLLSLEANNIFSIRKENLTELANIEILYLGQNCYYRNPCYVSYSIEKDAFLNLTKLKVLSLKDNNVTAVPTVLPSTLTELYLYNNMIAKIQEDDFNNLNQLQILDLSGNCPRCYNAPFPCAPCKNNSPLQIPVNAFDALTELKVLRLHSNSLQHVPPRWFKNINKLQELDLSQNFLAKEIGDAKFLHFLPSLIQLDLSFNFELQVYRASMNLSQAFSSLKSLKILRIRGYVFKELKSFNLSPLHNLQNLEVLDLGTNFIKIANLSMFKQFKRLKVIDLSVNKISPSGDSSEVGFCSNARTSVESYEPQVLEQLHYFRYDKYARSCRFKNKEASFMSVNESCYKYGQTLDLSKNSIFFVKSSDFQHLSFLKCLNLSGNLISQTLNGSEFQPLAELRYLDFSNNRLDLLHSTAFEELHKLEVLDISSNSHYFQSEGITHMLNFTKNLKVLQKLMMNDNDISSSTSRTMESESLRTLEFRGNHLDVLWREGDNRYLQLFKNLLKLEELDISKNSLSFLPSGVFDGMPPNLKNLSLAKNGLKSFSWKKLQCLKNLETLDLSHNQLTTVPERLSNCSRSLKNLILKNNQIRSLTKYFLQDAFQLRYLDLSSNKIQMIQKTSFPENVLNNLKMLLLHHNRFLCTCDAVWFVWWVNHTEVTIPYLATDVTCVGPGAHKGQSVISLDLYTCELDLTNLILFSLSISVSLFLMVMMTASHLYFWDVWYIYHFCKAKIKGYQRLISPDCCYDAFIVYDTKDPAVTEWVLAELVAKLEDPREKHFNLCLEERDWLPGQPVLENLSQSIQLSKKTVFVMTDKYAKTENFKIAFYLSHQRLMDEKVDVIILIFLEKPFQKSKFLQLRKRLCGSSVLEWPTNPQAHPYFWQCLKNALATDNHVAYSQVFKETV
As to the kind of experiment: Activation of human TLR7 expressed in HEK293XL assessed as fold induction of NF-kappaB activity at 50 ug/ml after 18 hrs by reporter gene assay relative to control. In short, it runs like this:
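HEK293 cells stably expressing human TLR7 or TLR8, transiently transfected with SEAP reporter plasmid; medium replaced, SIMRA compounds added, 18 h incubation. Supernatant SEAP measured by QuantiBlue; expressed as fold increase in NF-κB activity over PBS control. Tabulated data at 50 μg/mL, representative of three independent experiments.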

Assay [20] concerns PBMC. As to the kind of experiment: Immunomodulatory activity in human PBMC assessed as induction of IL1-beta at 50 ug/ml after 24 hrs. It counts as functional, cell-based. Summed up: as §1

Chain of Toll-like receptor 3 (Homo sapiens) (O15455 whole entry): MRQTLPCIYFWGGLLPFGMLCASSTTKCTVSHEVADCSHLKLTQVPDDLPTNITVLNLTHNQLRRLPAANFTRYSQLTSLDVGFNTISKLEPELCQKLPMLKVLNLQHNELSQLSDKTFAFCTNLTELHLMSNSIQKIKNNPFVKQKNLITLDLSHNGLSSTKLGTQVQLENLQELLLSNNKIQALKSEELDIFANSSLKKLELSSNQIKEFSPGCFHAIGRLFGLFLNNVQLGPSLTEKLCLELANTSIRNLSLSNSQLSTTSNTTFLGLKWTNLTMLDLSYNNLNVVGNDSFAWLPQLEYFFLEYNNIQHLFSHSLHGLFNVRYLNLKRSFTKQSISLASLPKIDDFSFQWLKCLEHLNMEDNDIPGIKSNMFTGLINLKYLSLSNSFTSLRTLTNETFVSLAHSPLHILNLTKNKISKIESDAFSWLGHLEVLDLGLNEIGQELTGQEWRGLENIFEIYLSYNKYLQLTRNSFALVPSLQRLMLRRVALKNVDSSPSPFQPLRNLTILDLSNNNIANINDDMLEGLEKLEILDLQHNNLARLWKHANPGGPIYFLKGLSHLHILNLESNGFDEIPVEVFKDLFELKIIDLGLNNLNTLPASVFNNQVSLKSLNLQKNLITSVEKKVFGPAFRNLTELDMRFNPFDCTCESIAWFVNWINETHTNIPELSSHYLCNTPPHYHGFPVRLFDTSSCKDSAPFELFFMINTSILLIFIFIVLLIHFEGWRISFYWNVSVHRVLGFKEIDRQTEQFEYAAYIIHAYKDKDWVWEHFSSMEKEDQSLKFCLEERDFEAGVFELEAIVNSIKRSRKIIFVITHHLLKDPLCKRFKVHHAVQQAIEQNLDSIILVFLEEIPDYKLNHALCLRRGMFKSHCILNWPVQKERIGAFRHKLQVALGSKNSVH

Regarding `Nc1ccn([C@@H]2O[C@H](COP(O)(=S)O[C@H]3[C@@H](O)[C@H](n4ccc(=O)[nH]c4=O)O[C@@H]3COP(O)(=S)O[C@H]3[C@@H](O)[C@H](n4ccc(=O)[nH]c4=O)O[C@@H]3COP(O)(=S)O[C@H]3[C@@H](O)[C@H](n4ccc(N)nc4=O)O[C@@H]3COP(O)(=S)O[C@H]3[C@@H](O)[C@H](n4ccc5c(=O)[nH]c(N)nc54)O[C@@H]3COP(O)(=S)O[C@H]3[C@@H](O)[C@H](n4ccc(=O)[nH]c4=O)O[C@@H]3COP(O)(=S)O[C@H]3[C@@H](O)[C@H](n4ccc(N)nc4=O)O[C@@H]3COP(O)(=S)O[C@H]3[C@@H](O)[C@H](n4ccc5c(=O)[nH]c(N)nc54)O[C@@H]3COP(O)(=S)O[C@H]3[C@@H](O)[C@H](n4ccc(=O)[nH]c4=O)O[C@@H]3CO)[C@@H](OP(O)(=S)OC[C@H]3O[C@@H](n4ccc(=O)[nH]c4=O)[C@H](O)[C@@H]3OP(O)(=S)OC[C@H]3O[C@@H](n4ccc5c(=O)[nH]c(N)nc54)[C@H](O)[C@@H]3OP(O)(=S)OCC(O)COP(O)(=S)O[C@H]3[C@@H](O)[C@H](n4ccc5c(=O)[nH]c(N)nc54)O[C@@H]3COP(O)(=S)O[C@H]3[C@@H](O)[C@H](n4ccc(=O)[nH]c4=O)O[C@@H]3COP(O)(=S)O[C@H]3[C@@H](O)[C@H](n4ccc(N)nc4=O)O[C@@H]3COP(O)(=S)O[C@H]3[C@@H](O)[C@H](n4ccc(=O)[nH]c4=O)O[C@@H]3COP(O)(=S)O[C@H]3[C@@H](O)[C@H](n4ccc(=O)[nH]c4=O)O[C@@H]3COP(O)(=S)O[C@H]3[C@@H](O)[C@H](n4ccc(N)nc4=O)O[C@@H]3COP(O)(=S)O[C@H]3[C@@H](O)[C@H](n4ccc5c(=O)[nH]c(N)nc54)O[C@@H]3COP(O)(=S)O[C@H]3[C@@H](O)[C@H](n4ccc(=O)[nH]c4=O)O[C@@H]3COP(O)(=S)O[C@H]3[C@@H](O)[C@H](n4ccc(N)nc4=O)O[C@@H]3COP(O)(=S)O[C@H]3[C@@H](O)[C@H](n4ccc5c(=O)[nH]c(N)nc54)O[C@@H]3COP(O)(=S)O[C@H]3[C@@H](O)[C@H](n4ccc(=O)[nH]c4=O)O[C@@H]3CO)[C@H]2O)c(=O)n1` (stereo partly specified), the Activity in the assay with PBMC [1] came out at 167 pg/mL; in the assay on PBMC [2], 373 pg/mL; with PBMC [3] it was 15500 pg/mL; with PBMC [4] it was 688 pg/mL; with PBMC [5], 47400 pg/mL; in the assay on PBMC [7], 671 pg/mL. The Activity in the assay on PBMC [12] was determined as 27600 pg/mL; in the assay on PBMC [13], 5580 pg/mL; with PBMC [20] it was 688 pg/mL. Also, the result in the assay on Mus musculus, in the assay filed under Homo sapiens [6], in the assay listed under Homo sapiens [9], in the assay filed under Homo sapiens [10], in the assay listed under Homo sapiens [11] and in the assay filed under Homo sapiens [15] was Active. Also, the result in the assay listed under Homo sapiens [16], in the assay filed under Homo sapiens [17] and in the assay listed under Homo sapiens [18] was Active. The Ratio in the assay filed under Homo sapiens [8] is 3.4. The result in assay [14] was inactive. Besides, the fold change (FC) in assay [19] turned out to be 16.1.
